# Laboratory results: paper PMC4094269 (Journal of Medicinal Chemistry, 2014)
# “Also recorded” adds a separate entry of the source.
# Tests used:
# [1] = Water solubility; format: physicochemical
# [2] = target: PARP-1 (Homo sapiens, UniProt P09874); test: PARP-1 inhibition assay; format: biochemical
# [3] = tested on: BRCA2-deficient DT40 cells; test: DT40 cell viability; format: cell-based, Chicken; conditions: 72 h
# [4] = tested on: wild-type DT40 cells; test: DT40 cell viability; format: cell-based, Chicken; conditions: 72 h, veliparib up to 10 μM
# In short: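 Chicken DT40 B-cell lines from an academic lab. 200 cells per well, continuously exposed to a range of drug concentrations for 72 h, in triplicate. Viability read by ATP content: one-step luciferase reagent added, luminescence read after 5 min. Viability is the treated ATP level over untreated ATP level × 100, with untreated set to 100%. SD from n = 3.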
# [5] = tested on: PARP-1-deficient DT40 cells; test: DT40 cell viability; format: cell-based, Chicken; conditions: 72 h, veliparib up to 10 μM
# Chain of PARP-1 (P09874 whole entry): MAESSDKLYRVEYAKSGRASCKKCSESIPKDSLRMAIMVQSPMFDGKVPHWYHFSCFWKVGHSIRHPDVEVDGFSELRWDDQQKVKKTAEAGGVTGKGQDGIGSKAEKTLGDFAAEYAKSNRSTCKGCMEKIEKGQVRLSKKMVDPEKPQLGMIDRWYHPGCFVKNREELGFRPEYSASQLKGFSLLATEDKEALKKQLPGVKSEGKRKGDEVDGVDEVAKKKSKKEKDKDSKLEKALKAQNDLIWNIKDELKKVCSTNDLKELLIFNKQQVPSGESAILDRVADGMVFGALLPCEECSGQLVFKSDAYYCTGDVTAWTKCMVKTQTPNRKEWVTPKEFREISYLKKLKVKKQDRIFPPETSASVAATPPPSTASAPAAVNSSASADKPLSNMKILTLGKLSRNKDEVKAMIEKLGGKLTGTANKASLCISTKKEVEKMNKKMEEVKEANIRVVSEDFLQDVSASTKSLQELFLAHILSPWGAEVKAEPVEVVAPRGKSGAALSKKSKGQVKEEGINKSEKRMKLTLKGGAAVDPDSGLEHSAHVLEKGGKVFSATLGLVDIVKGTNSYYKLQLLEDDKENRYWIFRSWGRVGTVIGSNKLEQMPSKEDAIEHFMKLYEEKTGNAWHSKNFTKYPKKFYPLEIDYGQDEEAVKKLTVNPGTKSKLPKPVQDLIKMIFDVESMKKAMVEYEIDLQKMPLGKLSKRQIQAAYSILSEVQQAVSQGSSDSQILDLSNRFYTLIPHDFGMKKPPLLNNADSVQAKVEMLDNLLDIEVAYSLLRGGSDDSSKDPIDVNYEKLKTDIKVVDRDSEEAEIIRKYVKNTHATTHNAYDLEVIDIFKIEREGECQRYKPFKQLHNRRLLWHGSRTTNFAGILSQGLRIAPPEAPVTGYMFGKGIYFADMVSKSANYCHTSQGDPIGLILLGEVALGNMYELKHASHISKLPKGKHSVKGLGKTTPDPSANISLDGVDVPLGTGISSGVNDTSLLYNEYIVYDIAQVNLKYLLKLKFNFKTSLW
smiles,measurement,setting,value
"CN1CCN(CCS(=O)(=O)Nc2ccc(/C=C3\Oc4c(C(N)=O)cccc4C3=O)cc2)CC1 [Compound 72, (Z)-2-{4-[2-(4-Methylpiperazin-1-yl)ethanesulfonylamino]benzylidene}-3-oxo-2,3-dihydrobenzofuran-7-carboxamide]","water solubility, result in words",[1],water-soluble
"CC1Cc2cc([N+](=O)[O-])cc(C(N)=O)c2O1 (stereo not shown) [Compound 14, 2-Methyl-5-nitro-2,3-dihydrobenzofuran-7-carboxamide]","PARP-1 inhibition, result in words",[2],inactive
"NC(=O)c1cccc2c1O/C(=C\c1ccc(OCC(=O)N3CCOCC3)cc1)C2=O [Compound 68, (Z)-2-[4′-(2-Morpholin-4-yl-2-oxoethoxy)benzylidene]-3-oxo-2,3-dihydrobenzofuran-7-carboxamide]",fold improvement in potency,[2]; 68 vs 65,9 fold
"NC(=O)c1cccc2c1O/C(=C\c1ccc(OCCCN3CCOCC3)cc1)C2=O [Compound 67, (Z)-2-[4′-(3-Morpholin-4-ylpropoxy)benzylidene]-3-oxo-2,3-dihydrobenzofuran-7-carboxamide]",times more potent,[2]; 67 vs ethyl analogue 65,~3 times
"NC(=O)c1cccc2c1O/C(=C\c1ccccc1O)C2=O [Compound 55, (Z)-2-(2′-Hydroxybenzylidene)-3-oxo-2,3-dihydrobenzofuran-7-carboxamide]","PARP-1 inhibition, result in words",[2],Poor inhibition
"CN1CCN(CCOc2ccc(/C=C3\Oc4c(C(N)=O)cccc4C3=O)cc2)CC1 [Compound 66, (Z)-2-{4′-[2-(4-Methylpiperazin-1-yl)ethoxy]benzylidene}-3-oxo-2,3-dihydrobenzofuran-7-carboxamide]","cytotoxicity, result in words",[3],selective cytotoxicity; also recorded: selectively killed; also recorded: selectively active
same,"cytotoxicity, result in words",[4],minimally cytotoxic
same,"cytotoxicity, result in words",[5],minimally cytotoxic
same,"water solubility, result in words",[1],water-soluble
"Cc1cc2c(c(C(N)=O)c1)OC(C)C2 (stereo not shown) [Compound 13b, 2,5-Dimethyl-2,3-dihydrobenzofuran-7-carboxamide]","PARP-1 inhibition, result in words",[2],inactive
"CC1Cc2cc(N)cc(C(N)=O)c2O1 (stereo not shown) [Compound 15, 5-Amino-2-methyl-2,3-dihydrobenzofuran-7-carboxamide]","PARP-1 inhibition, result in words",[2],inactive
"NC(=O)c1cccc2c1O/C(=C\c1ccc(O)c(O)c1)C2=O [Compound 58, (Z)-2-(3′,4′-Dihydroxybenzylidene)-3-oxo-2,3-dihydrobenzofuran-7-carboxamide]",fold improvement in potency,[2]; 58 vs core 36,30 fold
"CC1Cc2c(N)ccc(C(N)=O)c2O1 (racemic) [rac-28, 4-Amino-2-methyl-2,3-dihydrobenzofuran-7-carboxamide]",fold increase in inhibition,[2]; rac-28 vs rac-13a,2 fold
"NC(=O)c1cc(F)cc2c1OCC2 [Compound 20, 5-Fluoro-2,3-dihydrobenzofuran-7-carboxamide]",fold more potent,[2]; 20 vs initial lead 3,~5 fold
"NC(=O)c1cccc2c1O/C(=C\c1cc(O)cc(O)c1)C2=O [Compound 60, (Z)-2-(3′,5′-Dihydroxybenzylidene)-3-oxo-2,3-dihydrobenzofuran-7-carboxamide]","PARP-1 inhibition, result in words",[2],poor inhibition; also recorded: complete loss of potency
"NC(=O)c1cccc2c1O/C(=C\c1ccc(OCCN3CCOCC3)cc1)C2=O [Compound 65, (Z)-2-[4′-(2-Morpholin-4-ylethoxy)benzylidene]-3-oxo-2,3-dihydrobenzofuran-7-carboxamide]",fold less potent,[2]; 65 vs 64,4 fold
"CC1Cc2cc(F)cc(C(N)=O)c2O1 (racemic) [rac-13c, 5-Fluoro-2-methyl-2,3-dihydrobenzofuran-7-carboxamide]",fold more potent,[2]; rac-13c vs 13a,4 fold
"NC(=O)c1cccc2c1O/C(=C\c1cc(O)ccc1O)C2=O [Compound 61, (Z)-2-(2′,5′-Dihydroxybenzylidene)-3-oxo-2,3-dihydrobenzofuran-7-carboxamide]","PARP-1 inhibition, result in words",[2],poor inhibition; also recorded: complete loss of potency
"COc1ccc(/C=C2\Oc3c(C(N)=O)cccc3C2=O)cc1 [Compound 54, (Z)-2-(4′-Methoxybenzylidene)-3-oxo-2,3-dihydrobenzofuran-7-carboxamide]",fold reduced inhibitory activity,[2]; 54 vs 57,4 fold
